The results in this text go back to ChEMBL document CHEMBL4823260, “From High-Throughput Screening to Target Validation: Benzo[d]isothiazoles as Potent and Selective Agonists of Human Transient Receptor Potential Cation Channel Subfamily M Member 5 Possessing In Vivo Gastrointestinal Prokinetic Activity in Rodents” (J Med Chem, 2021).

Data set [1] concerns the target T1, Transient receptor potential cation channel subfamily M member 5 (Homo sapiens, UniProt Q9NZQ8).
T1 sequence (Q9NZQ8 whole entry): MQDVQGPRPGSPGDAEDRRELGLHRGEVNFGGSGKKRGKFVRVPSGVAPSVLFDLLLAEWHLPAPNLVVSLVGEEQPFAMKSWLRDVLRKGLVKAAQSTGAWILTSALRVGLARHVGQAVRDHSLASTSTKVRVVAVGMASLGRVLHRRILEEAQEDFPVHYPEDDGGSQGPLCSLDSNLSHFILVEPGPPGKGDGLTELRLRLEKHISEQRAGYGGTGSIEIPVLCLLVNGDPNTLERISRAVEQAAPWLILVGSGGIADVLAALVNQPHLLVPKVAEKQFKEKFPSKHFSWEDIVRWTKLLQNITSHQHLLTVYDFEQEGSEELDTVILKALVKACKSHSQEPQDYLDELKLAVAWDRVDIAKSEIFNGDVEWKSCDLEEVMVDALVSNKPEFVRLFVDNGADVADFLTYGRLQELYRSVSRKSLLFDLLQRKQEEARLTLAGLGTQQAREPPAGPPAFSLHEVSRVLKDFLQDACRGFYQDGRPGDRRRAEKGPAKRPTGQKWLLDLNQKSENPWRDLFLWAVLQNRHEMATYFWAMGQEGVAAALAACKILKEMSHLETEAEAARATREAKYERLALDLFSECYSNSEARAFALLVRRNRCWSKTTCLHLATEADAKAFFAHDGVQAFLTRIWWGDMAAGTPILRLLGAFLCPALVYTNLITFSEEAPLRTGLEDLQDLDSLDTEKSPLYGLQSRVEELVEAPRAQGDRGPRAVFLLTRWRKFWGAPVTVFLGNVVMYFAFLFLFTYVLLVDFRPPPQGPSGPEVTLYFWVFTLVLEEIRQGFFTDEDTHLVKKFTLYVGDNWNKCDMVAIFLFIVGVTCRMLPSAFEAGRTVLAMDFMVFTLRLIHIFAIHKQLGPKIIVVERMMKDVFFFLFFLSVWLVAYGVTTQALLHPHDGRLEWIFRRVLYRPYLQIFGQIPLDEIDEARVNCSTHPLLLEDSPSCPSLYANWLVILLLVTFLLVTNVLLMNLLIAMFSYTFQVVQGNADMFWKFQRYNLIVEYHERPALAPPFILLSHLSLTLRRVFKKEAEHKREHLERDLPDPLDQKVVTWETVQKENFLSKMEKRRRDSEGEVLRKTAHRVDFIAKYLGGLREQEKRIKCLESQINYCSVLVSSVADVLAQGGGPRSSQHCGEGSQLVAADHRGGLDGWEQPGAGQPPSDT
The data set is described as follows: Agonist activity at human TRPM5 expressed in CHO-K1 cells maintained at 80 mV final holding potential by syncroPatch assay. Type of data set: cell-based. In short, it runs like this: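 SyncroPatch 384 whole-cell recording at rt on CHO-K1 cells stably expressing human or mouse TRPM5. Intracellular solution had 2 mM Na-ATP and 5 μM free Ca2+. Cumulative doses 0.03–31.6 μM in 0.5% DMSO, 150 s each after 180 s vehicle. Current measured at the end of the +80 mV step, normalized to vehicle; pEC50 is the mean of ≥2 independent experiments.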

Data set [2] is described as follows: Intrinsic clearance in human liver microsomes assessed per mg protein incubated up to 30 mins in presence of NADPH by LC-MS/MS analysis. In kind it is ADME, Microsome. The note with it: […].
Data set [3] is described as follows: Intrinsic clearance in mouse liver microsomes assessed per mg protein incubated up to 30 mins in presence of NADPH by LC-MS/MS analysis. In kind it is ADME, Microsome. The note with it: […].

In the case of `Cn1c(CNc2ccc(Cl)cc2)nc2ccccc21`, the EC50 in data set [1] was over 31.6 µM. In data set [1], `CN(Cc1ncc(Cl)n1C)c1ccc2cnsc2c1` showed an EC50 of 0.0851 µM. This lies in the double-digit nanomolar range. Regarding `Cn1c(Cl)cnc1CNc1ccc2[nH]cnc2c1`, in data set [1], the EC50 was over 31.6 µM. As to `Clc1cnc(CNc2ccc3sncc3c2)[nH]1`, the EC50 in data set [1] is over 31.6 µM. For `Cn1c(Cl)cnc1CNc1ccc2ocnc2c1`, the EC50 in data set [1] was 16.2 µM. For `Clc1cnc(CNc2ccc3sncc3n2)s1`, the midpoint of the response in data set [1], the EC50, lay at 1.17 µM. The figures for the microsomal CLint in data set [2] and in data set [3] were 172 µL/min/mg and 421 µL/min/mg, respectively. On the same counts, the results for `Clc1cnc(CNc2cnc3sncc3c2)s1` are 6.61 µM, 84 µL/min/mg and 163 µL/min/mg. Turning to `CC(C)c1cnc(CNc2ccc3sncc3c2)s1`, the EC50 in data set [1] is over 31.6 µM. Regarding `CN(Cc1ncc(Cl)n1C)c1cc2sncc2cc1Cl`, the EC50 in data set [1] was 0.309 µM. `Cn1c(CNc2ccc3sncc3c2)nc(Cl)c1Cl` had an EC50 in data set [1] of over 31.6 µM. As to `CCN(Cc1ncc(Cl)n1C)c1ccc2sncc2c1`, the EC50 in data set [1] is 0.468 µM. The same measure, in the same setting: to `CN(Cc1ncc(Cl)s1)c1cc2cnsc2cc1Cl` belongs 1.62 µM; to `Cc1nnc(CNc2ccc3sncc3c2)s1`, 19.1 µM. Consider `CC(C)(Nc1ccc2sncc2c1)c1ncc(Cl)s1`, for which the EC50 in data set [1] was over 31.6 µM. Besides, the values for the microsomal CLint in data set [2] and in data set [3] were 173 µL/min/mg and 250 µL/min/mg, respectively. Molecule `Cn1ccnc1CNc1ccc2sncc2c1` showed an EC50 in data set [1] of 5.13 µM. Molecule `Cn1c(Cl)cnc1CNc1ccc2c(cnn2C)c1` showed an EC50 in data set [1] of 5.25 µM. This EC50 and that of the molecule before are within 1.5-fold of each other.

`Cn1ccnc1CNc1ccc(Cl)cc1OCCC(F)(F)F` showed an EC50 in data set [1] of 2.51 µM. Compared with the last molecule, the EC50 is about 2.1-fold lower. The same measure, in the same setting: under `Cc1nc(CNc2ccc3sncc3c2)sc1C` stands over 31.6 µM. `Cc1cc(NCc2ncc(Cl)s2)cc2cnsc12` gave an EC50 in data set [1] of over 31.6 µM. For the same molecule, the microsomal CLint worked out at 169 µL/min/mg in data set [2] and 434 µL/min/mg in data set [3]. In data set [1], `Fc1cc(NCc2ncc(Cl)s2)cc2cnsc12` showed an EC50 of 1.38 µM. For the same molecule, the results for the microsomal CLint in data set [2] and in data set [3] were 202 µL/min/mg and 612 µL/min/mg, respectively. In data set [1], `Cn1c(Cl)cnc1CNc1ccc2oncc2c1` showed an EC50 of 3.02 µM.

With `Fc1cc2cnsc2cc1NCc1ncc(Cl)s1`, the EC50 in data set [1] is 0.0288 µM.

Molecule `N#Cc1ccc(CNc2ccc3sncc3c2)s1` had an EC50 in data set [1] of over 31.6 µM. In the case of `Cn1c(Br)cnc1CNc1ccc2sncc2c1`, a half-maximal effect in data set [1] (EC50) was put at 0.457 µM. As to `Cc1cc2cnsc2cc1NCc1ncc(Cl)s1`, the EC50 in data set [1] was 0.0178 µM. `Cn1c(Cl)cnc1CN(CC1CCCCC1)c1ccc2sncc2c1`: in data set [1], the EC50 was over 31.6 µM.

Turning to `c1csc(CNc2ccc3sncc3c2)n1`, the response in data set [1] was half-maximal at 4.68 µM (EC50). Consider `Cc1cc2cnsc2cc1NCc1ncc(Cl)n1C`, for which a half-maximal effect in data set [1] (EC50) was put at 0.038 µM. With `Cn1c(Cl)cnc1CNc1ccc2c(c1)nnn2C`, in data set [1], the EC50 is over 31.6 µM. The molecule `Clc1cnc(CNc2cc3cnsc3cn2)s1` showed an EC50 in data set [1] of 0.468 µM. For the same molecule, the results for the microsomal CLint in data set [2] and in data set [3] were 155 µL/min/mg and 93 µL/min/mg, respectively. As to `COc1ccc(N(C)Cc2ncc(Cl)n2C)cc1OC`, the EC50 in data set [1] was over 31.6 µM. `Cn1c(Cl)ccc1CNc1ccc2sncc2c1` showed an EC50 in data set [1] of over 31.6 µM.

In turn, `Clc1cnc(CNc2cccc3sncc23)s1` gave an EC50 in data set [1] of over 31.6 µM. `Cc1cc2sncc2cc1NCc1ncc(Cl)s1`: the EC50 in data set [1] was 0.0389 µM. For the same molecule, the microsomal CLint amounted to 157 µL/min/mg in data set [2] and 148 µL/min/mg in data set [3]. Turning to `Clc1cnc(CNc2ccc3sncc3c2Cl)s1`, the EC50 in data set [1] is 1.58 µM. For the same molecule, the values for the microsomal CLint in data set [2] and in data set [3] were 174 µL/min/mg and 258 µL/min/mg, respectively. In the case of `Cc1cc2sncc2cc1N(C)Cc1ncc(Cl)s1`, the EC50 in data set [1] is 5.25 µM. For the same molecule, the values for the microsomal CLint in data set [2] and in data set [3] were 562 µL/min/mg and 748 µL/min/mg, respectively. With `CC(Nc1ccc2sncc2c1)c1ncc(Cl)s1` (configuration not stated), in data set [1], the response was half-maximal at 7.59 µM (EC50).

The molecule `Cn1c(Cl)cnc1CNc1cc2sncc2cc1F` had an EC50 in data set [1] of 0.102 µM. `Cn1c(Cl)cnc1CN(CC1CC1)c1ccc2sncc2c1` showed a half-maximal effective concentration (EC50) in data set [1] of 0.158 µM.

For `CN(Cc1ncc(Cl)s1)c1ccc2sncc2c1`, the EC50 in data set [1] was 0.447 µM. `Cc1c(NCc2ncc(Cl)s2)ccc2sncc12`: the EC50 in data set [1] is 1.74 µM. The microsomal CLint is 178 µL/min/mg in data set [2] and 508 µL/min/mg in data set [3]. Regarding `Cn1c(Cl)cnc1CN(Cc1ccccc1)c1ccc2sncc2c1`, the EC50 in data set [1] is over 31.6 µM.

`Cn1c(Cl)cnc1CNc1ccc2cnsc2c1` showed an EC50 in data set [1] of 0.295 µM. With `Cc1cnc(CNc2ccc3sncc3c2)s1`, the concentration for a half-maximal effect (EC50) in data set [1] was 0.575 µM. This EC50 lies about 1.9-fold higher than the previous one. As for `Clc1cnc(COc2ccc3sncc3c2)s1`, in data set [1], the EC50 was 0.832 µM. The values for the microsomal CLint in data set [2] and in data set [3] were 157 µL/min/mg and 763 µL/min/mg, respectively. As to `Cc1csc(CNc2ccc3sncc3c2)n1`, the EC50 in data set [1] was over 31.6 µM.

The molecule `Cn1c(Cl)cnc1CNc1ccc2scnc2c1` showed an EC50 in data set [1] of 13.5 µM. Regarding `CN(Cc1ncc(Cl)s1)c1cc2cnsc2cc1F`, the EC50 in data set [1] was 2.82 µM. Molecule `O=C(Nc1ccc2sncc2c1)c1ncc(Cl)s1` showed an EC50 in data set [1] of over 31.6 µM. In the case of `CN(Cc1ncc(Cl)n1C)c1ccc2sncc2c1`, the EC50 in data set [1] is 0.158 µM. The molecule `Clc1cnc(CNc2cc3cnsc3cc2Cl)s1` gave an EC50 in data set [1] of 0.0245 µM. Besides, the figures for the microsomal CLint in data set [2] and in data set [3] were 149 µL/min/mg and 527 µL/min/mg, respectively. For `Cn1c(Cl)cnc1CN1CC(CO)Cc2cccc(F)c21` (configuration not stated), the EC50 in data set [1] was 5.01 µM. In other words, the single-digit micromolar range.

Molecule `Clc1cnc(CNc2cc(Cl)c3sncc3c2)s1` gave an EC50 in data set [1] of over 31.6 µM. The microsomal CLint in data set [2] turned out to be 150 µL/min/mg; in data set [3] it was 221 µL/min/mg. Molecule `Clc1ccc(CNc2ccc3sncc3c2)s1` gave an EC50 in data set [1] of 2.75 µM. For the molecule `Clc1cnc(CNc2cccc3cnsc23)s1`, the EC50 in data set [1] was 1.45 µM. This EC50 lies about 1.9-fold lower than the previous one.

`Fc1c(NCc2ncc(Cl)s2)ccc2sncc12` showed a half-maximal effective concentration (EC50) in data set [1] of 0.933 µM. For the same molecule, the microsomal CLint was 247 µL/min/mg in data set [2] and 448 µL/min/mg in data set [3]. Take `c1ccc2sc(CNc3ccc4sncc4c3)nc2c1`: the EC50 in data set [1] is over 31.6 µM.

In data set [1], `CC(C)N(Cc1ncc(Cl)n1C)c1ccc2sncc2c1` showed an EC50 of 5.13 µM. For `CCN(Cc1ncc(Cl)n1C)c1ccc(Br)cc1`, the response in data set [1] was half-maximal at 5.13 µM (EC50).

Consider `Fc1cc2sncc2cc1NCc1ncc(Cl)s1`, for which a half-maximal effect in data set [1] (EC50) was put at 0.0977 µM. Also, the microsomal CLint in data set [2] stood at 142 µL/min/mg; in data set [3], 312 µL/min/mg. `FC(F)(F)c1cnc(CNc2ccc3sncc3c2)s1` gave an EC50 in data set [1] of 0.49 µM.

`CC(=O)N(Cc1ncc(Cl)n1C)c1ccc2sncc2c1` showed an EC50 in data set [1] of over 31.6 µM.

Molecule `Cn1c(Cl)cnc1CNc1ccc2[nH]ncc2c1` showed an EC50 in data set [1] of 6.03 µM.

`Cn1nc(CNc2ccc3sncc3c2)cc1C(F)(F)F` had an EC50 in data set [1] of over 31.6 µM.

In data set [1], `Cn1c(Cl)cnc1CNc1cc2sncc2cc1Cl` had an EC50 of 0.0112 µM.

Molecule `Clc1snnc1CNc1ccc2sncc2c1` had an EC50 in data set [1] of 5.25 µM. Regarding `Cn1c(Cl)cnc1CN1CCc2ccccc21`, the 50% effective concentration (EC50) in data set [1] was 22.9 µM.
